Results on 36 sequences are retold here after the EternaBench riboswitch data.

In the data set the test system is MS2 coat protein. Nature of the data set: apparent Kd, MS2 coat protein; higher = weaker binding; RNA-MaP array; FMN 200 µM where present. A digest of the protocol: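 Each design was made on Illumina sequencing-chip clusters by stalled E. coli RNA polymerase and titrated with SNAP-549-labelled MS2 coat protein from 0.7 or 1.5 nM, doubling to 3 µM, in the absence and then the presence of constant ligand. The buffer was 100 mM Tris-HCl pH 7.5, 80 mM KCl, 4 mM MgCl2, BSA, DTT, yeast tRNA and Tween-20. The apparent Kd is the median of filtered per-cluster fits of binding curves, with green signal normalised to red-channel RNA signal and control-cluster median Fmax.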

[1] abbreviates: designed as: OFF switch for flavin mononucleotide, no ligand.
[2] abbreviates: ligand present: flavin mononucleotide, designed as: OFF switch for flavin mononucleotide.
[3] abbreviates: designed as: ON switch for flavin mononucleotide, no ligand.
Setting [4] is: ligand present: flavin mononucleotide, designed as: ON switch for flavin mononucleotide.

Usually apparent Kd stands for a dissociation constant that holds for the conditions of the assay. Take “AUUUAUCUAGGAUAUACAUGAGGAUCACCCAUGUUGAAGCGUAGGUACCUUUCCGAAUGUAGAAGGAGAGCACC”: the “apparent Kd” value is, setting by setting: under setting [1], 19.9 nM; under setting [2], 22.2 nM.
In the case of “UGUAAUAUUAUAGGAUAUGGUUACGAUACGUAACCAGAAGGGUGAUUAUACUAUAAUCUAUACAUGAGGAUCACCCAUGUUUAU”, the “apparent Kd” value came to 205 nM under setting [3] and 110 nM under setting [4].
Turning to “UCGUCCUCGUGCUAGGAUAUCCAUCGUAAAACAUGAGGAUCACCCAUGUAGAAAUGCGCCUACGAGGAGAAGGAGCGAUGUGGAU”, the “apparent Kd” value was 20.6 nM under setting [3] and 15.2 nM under setting [4].
As for “AAGAGUAGAGGAUAUACAUGAGGAUCACCCAUGUAAUCCGGAUAAGGAAGCAUGUCGUGUAGAAGGCUGCAUGA”, the “apparent Kd” value reads like this: under setting [1], 15.2 nM; under setting [2], 12.4 nM.
The corresponding values for “CAGGUAGACUGAGGAUAUACAAAAGACCUAGUCUAUCUAGGUCAAAUCACAUGAGGAUCACCCAUGUAGAAGGCAGUCUGCCUG” are 16.8 nM and 27.3 nM.
The corresponding values for “AUACUAAAUGAAGGAUAUCUAAGCAUACACCUGAGAGAAGGUCAUUUUUACAUGAGGAUCACCCAUGUUGUGGUUAAUGGGUUA” are 290 nM and 374 nM.
Turning to “AGUCCACAUGAGGAUCACCCAUGUCUGGAGAAGACAGGAUAUAAGGAAAAAAAAAAAAACUUAGAAGGGUCAAAAA”, the “apparent Kd” value came to 128 nM under setting [3] and 69.7 nM under setting [4].
Consider “AACAAACAUGAGGAUCACCCAUGUCAGGAUAUCGAAACAACAAACAACAAACAACAAACGAGAAGGGACAACAA”, for which the “apparent Kd” value was found to be 25.6 nM under setting [1] and 28.3 nM under setting [2].
Taken in the same sequence, the figures for “GCAGGUCGAGGAUAUACAUGAGGAUCACCCAUGUAGAUCAACCAGCGAUAGCUGGAAUGUAGAAGGUGACCUGC” were 15.7 nM and 29.4 nM.
The corresponding values for “AACAGCACAGGAUAUACAUGAGGAUCACCCAUGUGAGAAUUAAGUGGCGUACCACAAAGUAGAAGGGUGCUGGA” are 37.1 nM and 286 nM.
On to “GACCGUCACAAUAACCGGUUGAACGAGGAUAUGAUCACUGGGCCUGCACAUGAGGAUCACCCAUGUCAGAAGGCGUUCAGUCCC”, for which the “apparent Kd” value under setting [1] was determined as 5.53 nM and the “apparent Kd” value under setting [2] was 16.4 nM.
For the sequence “GUGAAGAUAGCAGGAUAUAUAUUUCCUACAUGAGGAUCACCCAUGUAGGUGAUCAGCCGAGUAAAGUAGAAGGGCUAUCUUUAC”, the “apparent Kd” value is, setting by setting: under setting [3], 16.1 nM; under setting [4], 10.7 nM.
Regarding “CUUGUUUAUGUGAGGAUAUACUGUUAGUAAUGUUUGUAGAAGGUACAUGAGGAUCACCCAUGUUUAUUUAUAUU”, the “apparent Kd” value worked out at 19.2 nM under setting [1] and 18 nM under setting [2].
Taken in the same sequence, the figures for “GGUGCGUAUGUGAGGAUAUGCUGGUCCUUGGAUCAGCAGAAGGCACAUGAGGAUCACCCAUGUGGUGUCGUACU” were 282 nM and 26.1 nM.
The corresponding values for “UUGAUAAGGAGAGGAUAUGGACAUGAGGAUCACCCAUGUACAUGGGAAUAUUUACUGAAUUUUUACUAGAAGGCUUACAUAUUU” are 15.8 nM and 12.4 nM.
Taken in the same sequence, the figures for “AUCCGGAAUGUUAGGAUAUCUUGGCGCCUGUGCUUGGAGAAGGGACAUGAGGAUCACCCAUGUCCUCUCGGAAA” were 13.1 nM and 14.9 nM.
Turning to “UGUCGGAGCAGAGGAUAUUACAUGAGGAUCACCCAUGUAUGUACCAAUAGCUGGAAACAGCAAUGUAAGAAGGCUGCUCCGACA”, the “apparent Kd” value came to 6 nM under setting [1] and 24.7 nM under setting [2].
Consider “UUAAUCUAUACAGGAUAUCCAUACGCUGCAUACGGAGAAGGGUAACAAUCAUGAGGACAUGAGGAUCACCCAUGUUCUGAGCAU”, for which the “apparent Kd” value runs as follows: under setting [3], 11.7 nM; under setting [4], 10.7 nM.
In the case of “AUCAUCUUGUCAGGAUAUGCGUGUCAACGAAAGUAGACAAUCUUAAUAACAUGAGGAUCACCCAUGUAGAAGGGACGAGAUGAU”, the “apparent Kd” value under setting [1] is 19.8 nM and the “apparent Kd” value under setting [2] stood at 21 nM.
Taken in the same sequence, the figures for “GGAUAGGACAGAGGAUAUACGUGCUAGAGAUACUAGCAAAAUUUCCUCACAUGAGGAUCACCCAUGUAGAAGGCUGUCCUAUCC” were 18.5 nM and 435 nM.
Regarding “AAUAAACUCACAGGAUAUAGCAGAGGUCGCGUAAACUUACAGGCGACGAUGCUAGAAGGGUGACCACAUGAGGAUCACCCAUGU”, the “apparent Kd” value runs as follows: under setting [3], 871 nM; under setting [4], 118 nM.
Take “CAAGGUGGAGGAUAUACAUGAGGAUCACCCAUGUAAGGACAAUAAAUAAGAUGAAGAAGUAGAAGGCCACUCAA”: the “apparent Kd” value under setting [1] is 41.4 nM and the “apparent Kd” value under setting [2] was 46.3 nM.
Taken in the same sequence, the figures for “AAAUAAAUGUAAGGAUAUCGGUUUCAGAGAACGCGAGAAGGUACAUGAGGAUCACCCAUGUUCCGUUGGGUUAACUUGAUCGCC” were 7.14 nM and 13.6 nM.
The corresponding values for “AAAUAGAUCCGAGGAUAUACAAUCCGGAAACGGUACAUGAGGAUCACCCAUGUAGAAGGCGGAUCUACAGGUACUAAAGUAAAA” are 10.8 nM and 10.8 nM.
Take “GCGGCCAACGUAGGAUAUCUUCAGCCACAGCACAUUGCUGUACAUGAGGAUCACCCAUGUCCUGGAGAGAAGGACGGACGGCAG”: the “apparent Kd” value was found to be 37.7 nM under setting [3] and 8.73 nM under setting [4].
In the case of “UAUGUACGAGGAUAUACAUAGAUACAGAUACAUGUAGACGUACAUGAGGAUCACCCAUGUAGAAGGCGUAUAUA”, the “apparent Kd” value turned out to be 101 nM under setting [1] and 122 nM under setting [2].
“UGUUGUAUUACAGGAUAUCUAGUAUUUUUAUGUAGAGAAGGGUAUUCACAUGAGGAUCACCCAUGUAUAUACGAGGAAGUUGUG”: the “apparent Kd” value under setting [3] was 39.7 nM and the “apparent Kd” value under setting [4] is 43.2 nM.
Consider “UAAUCGUUGCAGAAGGUUAUUUUUUUAACAAGUCUCUUAACAUGAGGAUCACCCAUGUUUUUGAUGAAGGAUAUGCAACGGUAG”, for which the “apparent Kd” value stood at 5.89 nM under setting [1] and 6.15 nM under setting [2].
Regarding “AUUAAACAUGAGGAUCACCCAUGUCAACAAAGUCGAGGAUAUGGGCAUAUUAUCUUAUUACCAGAAGGCGAAUAAU”, the “apparent Kd” value is, setting by setting: under setting [3], 390 nM; under setting [4], 44 nM.
As to “GUAGCUCAUGAGAAGGCGAUCAUGAAACAUGAUCGAGGAUAUCAUGUAAACAUGAGGAUCACCCAUGUAUGGGUAUUAUGCUAC”, the “apparent Kd” value runs as follows: under setting [3], 126 nM; under setting [4], 47.1 nM.
On to “AGAUGCAUGUAGAAGGGAGGAUCACCAGUGUACUCAGGAUAUACAUGUGGUGACAUGAGGAUCACCCAUGUAUGCCAGAAGUUC”, for which the “apparent Kd” value was found to be 172 nM under setting [3] and 116 nM under setting [4].
Take “UGAGCUUGAGGAUAUACAUGAGGAUCACCCAUGUUGAGCUUGAGGAUCUUCGAGUUCGGUAGAAGGCGAGUUCG”: the “apparent Kd” value runs as follows: under setting [1], 16 nM; under setting [2], 33 nM.
Taken in the same sequence, the figures for “CGUUAUAACGAGAAGGCUGUCUGCAGUCCAGACGGAGGAUAUCGAGAAGACAUGAGGAUCACCCAUGUACGCUGGUGUCUUCAU” were 25.4 nM and 189 nM.
Regarding “AUAUGAAAGAUAGGAUAUACUGAGGUUGAAUGGGUAGAAGGAUCGAUAGUGGAGAAUACAUGAGGAUCACCCAUGUUGUGGAUU”, the “apparent Kd” value reads like this: under setting [3], 828 nM; under setting [4], 353 nM.
Take “GUGCGGUAGGAGAAGGACAGAGGCUUCAUUACAUACAUGAGGAUCACCCAUGUAGGAUAUCCUACCUCACGCGGCCUCCUCCUG”: the “apparent Kd” value amounted to 8.48 nM under setting [1] and 31.8 nM under setting [2].
Take “UUAAUUCGAAACAUGAGGAUCACCCAUGUGUUGUGGUUAAUAUAGGAUAUGUGUAUACUUUUAUGACAGAAGGAUGAUGGUACU”: the “apparent Kd” value is, setting by setting: under setting [3], 14.2 nM; under setting [4], 11.8 nM.
